Results of several laboratories.
Target: Tyrosine-protein kinase Fyn (FYN, Homo sapiens, UniProt P06241)

C#Cc1n[nH]c2c(-c3cn([C@@H](C)c4ccccn4)c(=O)[nH]c3=O)cc(F)cc12
inhibition (enzyme activity, inhibitor; 0.1 µM): 1.4%

Nc1ncc(-c2nc(N3CCOCC3)nc(N3CCOCC3)n2)c(C(F)F)n1
remaining binding (binding, competition with immobilised ligand; 10 µM): 100%

C#Cc1n[nH]c2c(-c3cn([C@@H](C)c4ccccc4)c(=O)[nH]c3=O)cc(F)cc12
inhibition (enzyme activity, inhibitor; 0.1 µM): 0.7%

O=C(Nc1cccnn1)N1CCN([C@@H]2CCOc3cc(C(F)(F)F)ccc32)CC1
inhibition (enzyme activity, inhibitor; 20 µM): 0%

COc1ncccc1-c1cnn2ccc(N3CCN(C(=O)OC(C)C)CC3)nc12
remaining binding (binding, competition with immobilised ligand; 1 µM): 49%

N#CC1(c2ccccn2)CCN(Cc2cc(C(=O)O)c(=O)n3ccccc23)CC1
remaining binding (cell-free assay, competition with immobilised ligand; 1 µM): 99%

O=c1[nH]c2ccccc2n1C1CCN(Cc2ccc(-c3[nH]c4cc5ncnc5cc4nc3-c3ccccc3)cc2)CC1
remaining signal (cell-free assay; 0.5 µM): 101%

Cc1ncc(C)n2nc(/C=C/c3nc(N4CCCC4)cc(N4CCOCC4)n3)nc12
inhibition (enzyme activity, inhibitor; 10 µM): 9%

Cn1cncc1[C@](O)(COc1ccc(C#N)cc1-c1ccc(OC(F)(F)F)cc1)c1ccc(C#N)cc1
remaining binding (cell-free assay, competition with immobilised ligand; 1 µM): 100%

Cn1cc(-c2cc(F)cc(N3CCn4c(cc5c4CCCC5)C3=O)c2CO)cc(Nc2ccc(N3CCN(C4COC4)CC3)cn2)c1=O
inhibition (enzyme activity, inhibitor; 0.1 µM): 8%

Cc1nn(C)cc1-c1nc2c(N3CCN(Cc4ccc(Cl)cc4)CC3)c(Cl)cnc2[nH]1
remaining binding (binding, competition with immobilised ligand; 1 µM): 100%

Cn1cc(-c2cccc(N3CCc4c(sc5c4CC(C)(C)C5)C3=O)c2CO)cc(Nc2ccncn2)c1=O
inhibition (enzyme activity, inhibitor; 1 µM): 6%

CC(C)(C)c1cc(C=C(C#N)C#N)cc(Br)c1O
remaining activity (enzyme activity, inhibitor; 0.5 µM): 67.2%
